Measurements reported in ChEMBL document CHEMBL2150931, “Design, synthesis, and biological activity of a novel series of human sirtuin-2-selective inhibitors” (J Med Chem, 2012).

Assays:
[1] = molecular target: T1, NAD-dependent protein deacetylase sirtuin-1 (Homo sapiens, UniProt Q96EB6); test: Inhibition of human recombinant SIRT1 using Fluor de Lys-SIRT as substrate incubated for 60 mins prior to substrate addition measured after 60 mins by fluorimetric analysis
T1 sequence (Q96EB6 whole entry): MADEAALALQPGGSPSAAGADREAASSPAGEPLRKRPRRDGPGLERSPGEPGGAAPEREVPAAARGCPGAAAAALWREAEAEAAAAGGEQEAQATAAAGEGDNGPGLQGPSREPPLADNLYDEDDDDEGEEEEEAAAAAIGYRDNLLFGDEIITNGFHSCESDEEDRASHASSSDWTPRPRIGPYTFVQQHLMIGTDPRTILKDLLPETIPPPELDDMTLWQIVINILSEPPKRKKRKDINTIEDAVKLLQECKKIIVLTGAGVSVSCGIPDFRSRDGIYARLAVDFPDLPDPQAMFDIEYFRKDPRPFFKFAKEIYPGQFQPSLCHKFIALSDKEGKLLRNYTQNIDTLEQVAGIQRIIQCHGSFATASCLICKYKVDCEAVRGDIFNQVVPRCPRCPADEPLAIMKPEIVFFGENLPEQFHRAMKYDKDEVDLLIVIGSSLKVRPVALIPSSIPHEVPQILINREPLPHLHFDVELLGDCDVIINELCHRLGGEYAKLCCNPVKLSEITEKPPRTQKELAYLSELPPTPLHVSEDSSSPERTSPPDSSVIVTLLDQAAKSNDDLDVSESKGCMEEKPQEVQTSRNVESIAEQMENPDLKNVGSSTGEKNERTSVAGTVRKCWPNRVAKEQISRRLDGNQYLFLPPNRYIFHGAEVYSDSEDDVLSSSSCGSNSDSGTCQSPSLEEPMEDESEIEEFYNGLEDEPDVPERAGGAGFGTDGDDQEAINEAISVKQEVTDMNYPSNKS
Method in brief: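 Human recombinant SIRT1 run the same way: 60 min at 37 °C with 1 mM NAD⁺ and serial compound dilutions, then 25 μM Fluor de Lys-SIRT substrate for 60 min. Stopped with nicotinamide-containing Developer II and read 45 min later at ex 360/em 460 nm. IC₅₀ from logit regression of % inhibition vs control; means of ≥3 experiments.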

[2] = molecular target: T2, NAD-dependent protein deacetylase sirtuin-2 (Homo sapiens, UniProt Q8IXJ6); test: Inhibition of human recombinant SIRT2 using Fluor de Lys-SIRT as substrate incubated for 60 mins prior to substrate addition measured after 60 mins by fluorimetric analysis
T2 sequence (Q8IXJ6 whole entry): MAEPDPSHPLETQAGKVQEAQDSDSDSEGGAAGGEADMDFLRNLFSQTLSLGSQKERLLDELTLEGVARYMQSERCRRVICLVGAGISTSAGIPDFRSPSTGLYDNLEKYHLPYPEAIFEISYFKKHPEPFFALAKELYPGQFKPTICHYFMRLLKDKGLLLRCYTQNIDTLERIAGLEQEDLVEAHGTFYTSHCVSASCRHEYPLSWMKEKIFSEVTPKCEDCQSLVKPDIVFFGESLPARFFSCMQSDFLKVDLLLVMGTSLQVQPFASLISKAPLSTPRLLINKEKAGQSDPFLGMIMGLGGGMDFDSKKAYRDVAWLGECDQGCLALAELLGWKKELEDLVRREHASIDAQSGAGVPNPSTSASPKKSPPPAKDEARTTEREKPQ
Method in brief: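 Human recombinant SIRT2 preincubated with 1 mM NAD⁺ and serial compound dilutions for 60 min at 37 °C, then 25 μM Fluor de Lys-SIRT substrate added. Reaction stopped at 60 min with Developer II containing nicotinamide. Fluorescence read 45 min later at ex 360/em 460 nm. % inhibition taken against control wells. IC₅₀ obtained by regression of log[Inh] vs logit % inhibition; means of ≥3 experiments.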

[3] = molecular target: T3, NAD-dependent protein deacetylase sirtuin-3, mitochondrial (Homo sapiens, UniProt Q9NTG7); test: Inhibition of human recombinant SIRT3 using Fluor de Lys-SIRT as substrate incubated for 60 mins prior to substrate addition measured after 60 mins by fluorimetric analysis
T3 sequence (Q9NTG7 whole entry): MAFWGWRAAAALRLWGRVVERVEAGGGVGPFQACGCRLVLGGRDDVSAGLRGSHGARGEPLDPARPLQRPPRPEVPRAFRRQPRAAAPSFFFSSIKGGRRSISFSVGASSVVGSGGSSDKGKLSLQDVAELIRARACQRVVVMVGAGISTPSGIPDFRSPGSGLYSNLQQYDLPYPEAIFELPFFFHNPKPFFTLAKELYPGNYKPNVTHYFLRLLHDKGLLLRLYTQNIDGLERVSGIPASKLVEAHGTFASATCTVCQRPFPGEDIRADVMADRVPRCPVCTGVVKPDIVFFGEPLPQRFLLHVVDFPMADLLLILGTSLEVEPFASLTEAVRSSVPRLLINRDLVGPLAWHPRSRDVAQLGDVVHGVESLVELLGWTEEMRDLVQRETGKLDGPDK

IC50 [1]	IC50 [2]	IC50 [3]	Compound
> 100 µM	1.2 µM		NC(=O)c1ccccc1Nc1cccc(OCCc2ccc(Br)cc2)c1
> 100 µM	> 100 µM		NC(=O)c1ccccc1Nc1cccc(C(=O)O)c1
> 100 µM	> 300 µM		CN(C(=O)c1ccccc1)c1ccc(Nc2ccccc2C(N)=O)cc1
> 100 µM	1.4 µM		NC(=O)c1ccccc1Nc1cccc(OCCc2ccc(C(F)(F)F)cc2)c1
> 100 µM	40 µM		CN(Cc1ccccc1)C(=O)c1cccc(Nc2ccccc2C(N)=O)c1
	100 µM		NC(=O)c1ccccc1Nc1cccc(C(F)(F)F)c1
93 µM	> 100 µM		NC(=O)c1ccccc1Nc1cccc(CCC(=O)O)c1
> 100 µM	> 100 µM		NC(=O)c1ccccc1Nc1ccc(NC(=O)c2ccncc2)cc1
> 100 µM	> 300 µM		NC(=O)c1ccccc1Nc1ccc(/C=C/c2ccccc2)cc1
> 100 µM	60 µM		Cc1ccc(Nc2ccccc2C(N)=O)cc1
	> 100 µM		NC(=O)c1ccccc1Nc1ccccc1 [ANILINOBENZAMIDE]
	> 100 µM		NC(=O)c1ccccc1NCc1ccccc1
> 100 µM	> 100 µM		NC(=O)c1ccccc1Nc1ccc(Oc2ccccc2)cc1
	32 µM		COC(=O)/C=C/c1cccc(Nc2ccccc2C(N)=O)c1
	72 µM		Cc1cccc(Nc2ccccc2C(N)=O)c1
	25 µM		NC(=O)c1ccccc1Nc1cccc(Oc2ccccc2)c1
	33 µM		NC(=O)c1ccccc1Nc1cccc(-c2ccccc2)c1
> 100 µM	3.4 µM		NC(=O)c1ccccc1Nc1cccc(OCCc2cccc(Br)c2)c1

IC50 [1]	IC50 [2]	IC50 [3]	Compound
	93 µM		N#Cc1ccc(Nc2ccccc2C(N)=O)cc1
> 100 µM	38 µM		NC(=O)c1ccccc1Nc1ccc(NC(=O)c2cccnc2)cc1
> 100 µM	88 µM		NC(=O)c1ccccc1Nc1ccc(CCc2ccccc2)cc1
> 100 µM	> 100 µM		NC(=O)c1ccccc1Nc1ccc(NC(=O)c2ccccn2)cc1
> 100 µM	20 µM		NC(=O)c1ccccc1Nc1ccc(/C=C\c2ccccc2)cc1
> 100 µM	53 µM		NC(=O)c1ccccc1Nc1ccc(NC(=O)C2CCNCC2)cc1
> 100 µM	> 100 µM		CN(C(=O)Cc1ccccc1)c1cccc(Nc2ccccc2C(N)=O)c1
> 100 µM	0.83 µM		NC(=O)c1ccccc1Nc1cccc(OCCc2ccc(Cl)cc2)c1
> 100 µM	1.8 µM		Cc1ccccc1CCOc1cccc(Nc2ccccc2C(N)=O)c1
> 100 µM	2.7 µM		NC(=O)c1ccccc1Nc1cccc(OCCc2ccc(F)cc2)c1
	> 100 µM		NC(=O)c1ccccc1Nc1cccc(/C=C/C(=O)O)c1
> 300 µM	4.3 µM		NC(=O)c1ccccc1Nc1cccc(OCCCc2ccccc2)c1
> 100 µM	57 µM		NC(=O)c1ccccc1Nc1cccc(NC(=O)c2ccccc2)c1
> 100 µM	1.5 µM		NC(=O)c1ccccc1Nc1cccc(OCCc2ccccc2Cl)c1
> 100 µM	83 µM		NC(=O)c1ccccc1Nc1cccc(C(=O)Nc2ccccc2)c1
> 100 µM	> 100 µM		NC(=O)c1ccccc1Nc1ccc(-c2ccccc2)cc1
> 100 µM	> 100 µM		CN(C)C(=O)c1ccccc1Nc1ccccc1
> 100 µM	69 µM		CN(C(=O)c1ccc(Nc2ccccc2C(N)=O)cc1)c1ccccc1

Second part, the molecule before the results:

Compound	IC50 [1]	IC50 [2]	IC50 [3]
COC(=O)c1ccc(Nc2ccccc2C(N)=O)cc1	> 100 µM	83 µM	
NC(=O)c1ccccc1Nc1cccc(OCCc2ccccc2F)c1	> 100 µM	2 µM	
NC(=O)c1ccccc1Nc1cccc(CCO)c1		> 100 µM	
Cc1ccc(CCOc2cccc(Nc3ccccc3C(N)=O)c2)cc1	> 100 µM	1.6 µM	
CC(C)(C)c1ccc(Nc2ccccc2C(N)=O)cc1		> 100 µM	
CC(C)COc1cccc(Nc2ccccc2C(N)=O)c1	> 300 µM	30 µM	
CNC(=O)c1ccccc1Nc1ccccc1	> 100 µM	> 100 µM	
COC(=O)c1cccc(Nc2ccccc2C(N)=O)c1	> 100 µM	> 100 µM	
CSc1ccc(Nc2ccccc2C(N)=O)cc1		> 100 µM	
O=C(O)c1ccccc1Nc1ccccc1 [FENAMIC ACID]	68 µM	> 100 µM	
CN(C(=O)c1cccc(Nc2ccccc2C(N)=O)c1)c1ccccc1	> 100 µM	> 100 µM	
NC(=O)c1ccccc1Nc1ccc(NC(=O)C2CCCCC2)cc1	> 100 µM	25 µM	
NC(=O)c1ccccc1Nc1cccc(OCCc2cccc(Cl)c2)c1	> 100 µM	2 µM	
Cc1cccc(CCOc2cccc(Nc3ccccc3C(N)=O)c2)c1	> 100 µM	1.8 µM	
NC(=O)c1ccccc1Nc1ccc(Cl)cc1	56 µM	> 100 µM	
NC(=O)c1ccccc1Nc1ccc(C(=O)Nc2ccccc2)cc1	> 100 µM	23 µM	
NC(=O)c1ccccc1Oc1ccccc1	> 100 µM	> 100 µM	
CC(=O)Nc1ccc(Nc2ccccc2C(N)=O)cc1	> 100 µM	77 µM	
NC(=O)c1ccccc1Nc1cccc(OCCc2cccc(F)c2)c1	> 100 µM	0.57 µM	> 300 µM

Compound	IC50 [1]	IC50 [2]	IC50 [3]
CN(c1ccccc1)c1ccccc1C(N)=O	75 µM	> 100 µM	
NC(=O)c1ccccc1Nc1cccc(OCCc2ccccc2Br)c1	> 100 µM	1.1 µM	
NC(=O)c1ccccc1Sc1ccccc1		> 100 µM	
NC(=O)c1ccccc1Nc1cccc(NC(=O)Cc2ccccc2)c1	> 100 µM	74 µM	
NC(=O)c1ccccc1Nc1cccc(C(=O)NCc2ccccc2)c1	> 100 µM	39 µM	
NC(=O)c1ccccc1Nc1ccc(C(=O)O)cc1		> 100 µM	
NC(=O)c1ccccc1Nc1cccc(OCCc2cccc(C(F)(F)F)c2)c1	> 100 µM	2.1 µM	
NC(=O)c1ccccc1Nc1ccc(C(F)(F)F)cc1		69 µM	
NC(=O)c1ccccc1Nc1cccc(OCC2CCCCC2)c1	210 µM	24 µM	
NC(=O)c1ccccc1Nc1cccc(OCCc2ccccc2C(F)(F)F)c1	> 100 µM	3.1 µM	
CC(C)C(=O)Nc1ccc(Nc2ccccc2C(N)=O)cc1	> 100 µM	> 100 µM	
NC(=O)c1ccccc1Nc1ccc2ccccc2c1	> 100 µM	> 100 µM	
NC(=O)c1ccccc1Nc1cccc(OCc2ccccc2)c1	> 300 µM	54 µM	
COc1ccc(Nc2ccccc2C(N)=O)cc1	> 100 µM	80 µM	
NC(=O)c1ccccc1Nc1cccc(CO)c1		> 100 µM	
NC(=O)c1ccccc1Nc1ccc(NC(=O)c2ccccc2)cc1	> 100 µM	17 µM	
CN(C(=O)c1ccccc1)c1cccc(Nc2ccccc2C(N)=O)c1	> 100 µM	> 100 µM	
COC(=O)CCc1cccc(Nc2ccccc2C(N)=O)c1		93 µM	
